This is an account of results in ChEMBL document CHEMBL1149071, “Lignans from the wood of Abies pinsapo” (J Nat Prod, 1994).

What all share (assay type): functional, organism-based
In one assay the test system is Human alphaherpesvirus 1. Kind of assay: Antiviral activity against HSV1 at 40 ug/ml.
The test system of assay [1] is Vesicular stomatitis virus. Kind of assay: Antiviral activity against VSV at 40 ug/ml.
The next assay has as its system Penicillium. Kind of assay: Antifungal ativity against Penicillium. In short, it runs like this: (§1)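 Disk diffusion on brain-heart agar plates inoculated with 0.1 ml of 8 h-old fungal cultures grown in CM medium (1% glucose, 0.5% yeast extract, 0.5% malt extract). 5-mm paper disks carrying 1 mg of sample were applied. Plates were held 2 h at 4° for diffusion, then incubated at 28°. Growth-inhibition halo (mm) was read at 18 h.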

Another assay has as its system Aspergillus niger. Kind of assay: Antifungal ativity against Aspergillus niger CECT 2089. In short, it runs like this: as §1

Activity calls are given as the source filed them. No cut-off for these calls is given here.

For the compound `COc1cc(C[C@H](COC(C)=O)Oc2ccc(C[C@@H]3[C@@H](Cc4ccc(OC(C)=O)c(OC)c4)CO[C@H]3OC(C)=O)cc2OC)ccc1OC(C)=O`, the outcome (in the assay on Human alphaherpesvirus 1; in assay [1]) was inactive.
On to `COc1cc(C[C@H]2CO[C@H](c3ccc(O)c(OC)c3)[C@H]2CO)ccc1O`, for which, in the assay with Penicillium, the Growth-inhibition halo result is “inactive”. The result (with Aspergillus niger; with Human alphaherpesvirus 1; in assay [1]) was inactive.
With `COc1cc(C[C@H]2[C@H](OC(C)=O)OC[C@@H]2[C@H](OC(C)=O)c2ccc(OC(C)=O)c(OC)c2)ccc1OC(C)=O`, the result (with Human alphaherpesvirus 1; in assay [1]) was inactive.
In the case of `COc1cc(C[C@H]2COC(=O)[C@@H]2Cc2ccc(O)c(OC)c2)ccc1O`, in the assay on Penicillium, the Growth-inhibition halo result was “inactive”. Further, the result (with Aspergillus niger; in the assay on Human alphaherpesvirus 1; in assay [1]) was inactive.
Regarding `COc1cc(C[C@H](CO)Oc2ccc(C[C@H]3C(=O)OC[C@@H]3Cc3ccc(O)c(OC)c3)cc2OC)ccc1O`, the Growth-inhibition halo result in the assay with Penicillium is “inactive”. Further, in the assay with Aspergillus niger, the result was inactive.
`COc1cc(C[C@H]2[C@H](OC(C)=O)O[C@H](c3ccc(OC(C)=O)c(OC)c3)[C@H]2COC(C)=O)ccc1OC(C)=O`: the result (with Human alphaherpesvirus 1; in assay [1]) was inactive.
For the compound `COc1cc(C[C@H]2COC(O)[C@@H]2Cc2ccc(O)c(OC)c2)ccc1O` (some centres undefined), in the assay with Penicillium, the Growth-inhibition halo entry was “inactive”. Besides, the result (with Aspergillus niger; with Human alphaherpesvirus 1; in assay [1]) was inactive.
On to `COc1cc([C@H]2OC[C@H]([C@H](OC(C)=O)c3ccc(OC(C)=O)c(OC)c3)[C@@H]2COC(C)=O)ccc1OC(C)=O`, for which the outcome (with Human alphaherpesvirus 1; in assay [1]) was inactive.
Regarding `COc1cc([C@H]2OC[C@H]([C@@H](OC(C)=O)c3ccc(OC(C)=O)c(OC)c3)[C@@H]2COC(C)=O)ccc1OC(C)=O`, the outcome (with Human alphaherpesvirus 1; in assay [1]) was inactive.
